In PubChem BioAssay AID651572 (The Scripps Research Institute Molecular Screening Center, 2012) one finds inhibition data, which are given here for 76 compounds.

Out of some 360,000 compounds screened, about 950 (0.26%) were called active. Many of the other results were omitted from the sample, so actives are more common in it than they were. Unmarked numbers belong to inactive results.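 How the source made its calls: active means inhibition above a per-plate limit, mean inhibition of low control wells plus 3 SD (cut at about 25% in these data); inactive means the rest.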

Chain of ADP-ribosylation factor GTPase-activating protein 1 (Rattus norvegicus) (Q62848 1-136 limits assumed): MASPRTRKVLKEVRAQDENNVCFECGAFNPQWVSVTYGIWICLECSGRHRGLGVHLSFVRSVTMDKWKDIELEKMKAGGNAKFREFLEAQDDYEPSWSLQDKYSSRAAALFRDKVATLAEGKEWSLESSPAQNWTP

In the experiment the target is ADP-ribosylation factor GTPase-activating protein 1 (Rattus norvegicus) (UniProt Q62848). Put plainly: blockers of ARFGAP1-stimulated ARF1 GTP hydrolysis – biochemical, fluorescence polarization, GDP tracer, primary screen (AID 651572).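 Further: 0% = DMSO wells with enzyme and 100% = wells lacking Arfgap1.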 To be noted: GDP FP detection, at 16.5 µM, stronger effect = higher value. A digest of the protocol:
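Assay system: Rat Arfgap1 GAP domain (His6, aa 1-136), purified enzyme | Buffer or medium: HEPES 25 mM pH 7.5, NaCl 150 mM, MgCl2, DTT | Schedule: GTP hydrolysis reaction 2 h at 25 °C | Signal: FP of antibody-bound GDP Alexa 633 tracer, ex 620/em 688 nm | Measure: Percent inhibition of Arfgap1-stimulated GTP hydrolysis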
As to `CC(=O)C1=C(C)N(Cc2ccccc2)C(=S)NC1c1cccc(Br)c1` (stereo unspecified), the inhibition is 20.9%.
`CCNS(=O)(=O)c1ccc(NC(=O)c2cncc(Br)c2)cc1`: the inhibition was -3.5%.
In the case of `Nc1[nH]c(C(=O)c2ccccc2)c(-c2ccc(Cl)cc2Cl)c1C(=O)c1ccccc1` it was -3.18%; in that of `CCOC(=O)/C=C/c1ccccc1O`, 1.41%.
For the compound `Nc1nc2c(ncn2[C@@H]2O[C@H](C(=O)N[C@@H](Cc3ccccc3)C(=O)NCc3ccccc3)[C@@H](O)[C@H]2O)c(=O)[nH]1`, the inhibition was -1.71%.
For `COc1ccc(C)cc1NC(=O)CSc1ccc(Cl)cc1`, the inhibition is -5.43%.
The result for `COc1cccc(CNc2nc(NCc3cccs3)nc3ccsc23)c1` reads 2.65%; that for `C=CCSc1nnc(N2C(=O)C(O)=C(C(=O)c3ccco3)C2c2ccc(F)cc2)s1` (stereo unspecified), -2.87%; that for `COc1ccc(NC(=O)CSc2nc(N)c(-c3ccccc3)c(=O)[nH]2)cc1`, 5.45%.
In the case of `Cc1ccc(C)c(CN2CCC(CNC(=O)C3CCCN(c4ncnc5c4nc4n5CCCCC4)C3)CC2)c1` (stereo unspecified), the inhibition is 1.05%.
As to `CCO[C@H]1OC(C(=O)N2CCCCCCC2)=C[C@@H](c2ccc(C(F)(F)F)cc2)[C@@H]1CCCO`, the inhibition is 5.85%.
Turning to `CC(C)[C@H]1COCCS(=O)(=O)N1Cc1ccccc1-c1cccc2c1sc1ccccc12`, the inhibition was -9.36%.
For the compound `COc1ccc(C(O)c2nc(-c3ccc(OC)nc3)cs2)cc1` (stereo unspecified), the inhibition was 6.07%.
In the case of `CCSc1ccccc1C(=O)NCc1ccc(OC)cc1` it was -5.39%; in that of `O=C(NCc1ccccc1)[C@H]1CCCN1C(=O)[C@@H]1CCCN1C(=O)c1ccc(Cl)cc1Cl`, 11.1%.
Regarding `COc1cc(C2C(C(=O)c3ccco3)=C(O)C(=O)N2c2cc(C)on2)ccc1OCc1ccccc1` (stereo unspecified), the inhibition was -0.46%.
Take `O=S1(=O)c2c(cccc2N2CCCCC2)O[C@H](COCc2ccccc2)CN1C1CC1`: the inhibition is 0.4%.
In the case of `COc1ccc(Cl)cc1NC(=O)CN1CCN(C(=O)N2CCOCC2)CC1`, the inhibition is 15%.
As for `CCc1cccc(NC(=O)C2CCCN(S(=O)(=O)c3ccc4[nH]c(=O)ccc4c3)C2)c1` (stereo unspecified), the inhibition is -1.05%.
In the case of `COc1ccccc1-c1ccc([C@@H]2C[C@H]3[C@H](CON3C)CN2S(=O)(=O)c2cc(Cl)cc(Cl)c2)cc1` it was 5.63%.
On to `COCCCNC(=O)C[C@H]1C[C@@]2(C(=O)OC)C(=C[C@H](C(C)(C)C)O[C@@H]2C)N(Cc2ccc3c(c2)OCO3)C1=O`, for which the inhibition is 2.5%.
As to `O=C1Nc2ccccc2C1=NN=Cc1ccco1`, the inhibition is 18.3%.
For `O=C(NCCCN1CCOCC1)c1cnn2c(-c3ccccc3)cc(-c3ccccc3)nc12`, the inhibition was -2.5%.
As for `CCOC(=O)C1CCN(C(c2cc3cc(C)cc(C)c3[nH]c2=O)c2nnnn2C2CCCCC2)CC1` (stereo unspecified), the inhibition was 38.1% (active).
Take `CCn1c(SCC(=O)N2CCCC2=O)nc2ccccc21`: the inhibition was -1.54%.
On to `COC(=O)CCc1sc(Nc2ccc(Br)cc2)nc1-c1ccc(OC)cc1`, for which the inhibition was 7.69%.
Take `COc1ccc(-n2nc3c(N4CCC(C(=O)NCc5ccccc5)CC4)nnc(C)c3c2C)cc1`: the inhibition is 26.9% (active).
On to `Cc1nnc(SCCCn2c(N3CCCCC3)nc3c2c(=O)[nH]c(=O)n3C)s1`, for which the inhibition is -8.33%.
With `COc1ccc(C(CNC(=O)c2cccc(NS(=O)(=O)c3ccc(C)c(F)c3)c2)N2CCCC2)cc1` (stereo unspecified), the inhibition is 16.5%.
The result for `Clc1cccc2c1C1CC2CCN1Cc1ccccc1` (stereo unspecified) reads 1.92%; that for `CC(C)n1c(=O)[nH]c2cc(C(=O)Nc3ccccc3)ccc21`, 9.47%.
On to `Cc1ccc(-n2ncc3c2ncn2nc(-c4ccco4)nc32)c(C)c1`, for which the inhibition was 44.3% (active).
In the case of `CC1(C)Cc2nc3sc4c(SCC(=O)NC(c5ccccc5)c5ccccc5)ncnc4c3cc2CO1`, the inhibition is -6.88%.
Take `COC(=O)c1cc2c(c3c4ccccc4n(S(=O)(=O)c4cccc(C)c4)c13)C(=O)N(Cc1ccccc1)C2`: the inhibition was 46.8% (active).
Consider `O=C(Nc1cccc(-c2nc3ccccc3[nH]2)c1)c1ccc(C(=O)Nc2cccc(-c3nc4ccccc4[nH]3)c2)cc1`, for which the inhibition was 47.5% (active).
For the compound `CC(C)CNc1cccc2c1S(=O)(=O)N[C@H](C)CO2`, the inhibition was 1.59%.
In the case of `COC(=O)Cc1nnn2c1[C@H](C)[C@H](c1ccccc1[N+](=O)[O-])OCC2` it was 4.46%; in that of `Cc1cc(NCCc2c[nH]c3ccccc23)ccc1Oc1cccnc1`, 4.98%.
`CCC(=O)Nc1ccc2c(c1)nc(CCN1CCN(c3ccccn3)CC1)n2C`: the inhibition was -11.6%.
For `COC(=O)[C@]12C[C@H](CC(=O)NCc3cccc(C(F)(F)F)c3)C(=O)N(Cc3ccc4c(c3)OCO4)C1=C[C@H](COCc1ccccc1)O[C@@H]2C`, the inhibition was 5.08%.
Regarding `Oc1cccc2ccc(/C=C/c3ccc(Br)s3)nc12`, the inhibition is 9.22%.
As to `CCCCOCC1CN(CCCC)S(=O)(=O)c2c(Oc3ccc(F)cc3)cccc2O1` (stereo unspecified), the inhibition is -16.2%.
For `O=C(Nc1ccccc1)c1cc2ccccc2[nH]1`, the inhibition is -4.92%.
With `Cc1cc(C)cc(NC(=O)C2CCCN(S(=O)(=O)c3ccc4[nH]c(=O)ccc4c3)C2)c1` (stereo unspecified), the inhibition is 27.2% (active).
As to `CSc1ccc(Oc2cccc3c2S(=O)(=O)N([C@H](C)c2ccccc2)C[C@@H](COCc2ccccc2)O3)cc1C`, the inhibition is -6.49%.
`O=C(C(=O)N1CCC(CNS(=O)(=O)Cc2ccccc2)CC1)c1cc2ccccc2o1`: the inhibition is 10.3%.
For the compound `C[C@H](O)[C@@H]1C(=O)N2CCc3c([nH]c4c(-c5ccc6c(c5)OCO6)cccc34)[C@@H]2C[C@@H]1N(C)C(=O)c1ccco1`, the inhibition is 1.71%.
As for `Cc1ccc2nc(SCC(=O)N3CCN(c4ccccc4)CC3)nc(=O)n2c1`, the inhibition is 22.7%.
The result for `CCOc1ccccc1C(=O)N1CCC[C@@H]1C(=O)N1CCC[C@H]1C(=O)NCc1ccccc1` reads 2.51%.
Consider `COc1ccccc1Cc1c(-c2ccc(F)cc2)nc2ccc(C)cn12`, for which the inhibition was 4.94%.
With `CC(=O)c1ccc(S(=O)(=O)NCC2CCN(C(=O)C(=O)c3cccs3)CC2)cc1`, the inhibition is 0.05%.
Regarding `COc1ccc(-c2csc(Nc3ccc(O)cc3)n2)cc1`, the inhibition was 24.8% (active).
As to `COc1ccc(C(CNC(=O)c2cccc(S(=O)(=O)Nc3ccccc3Cl)c2)N2CCOCC2)cc1` (stereo unspecified), the inhibition is 27% (active).
Turning to `COc1ccc(-c2ccc3c(n2)CCCN3S(=O)(=O)c2ccc(C)cc2)cc1`, the inhibition is -4.31%.
Turning to `COc1ccc(CNC(=O)C2CCN(C(=O)c3ccccc3)CC2)cc1`, the inhibition is -4.15%.
`COc1ccc(C(N)c2csc(NC(=O)Nc3cccc(C(F)(F)F)c3)n2)cc1` (stereo unspecified): the inhibition is 26.1% (active).
Regarding `COCCNC(=S)N(C)[C@H]1C[C@H]2c3[nH]c4ccccc4c3CCN2C[C@H]1[C@H](C)O`, the inhibition is 8.23%.
As to `N#Cc1ccc(OCCCN2CCC(C(O)(c3ccccc3)c3ccccc3)CC2)c(F)c1`, the inhibition is -2.6%.
Turning to `O=C1[C@@H](c2ccccc2)[C@@H](c2ccccc2)N1c1ccccc1`, the inhibition was -3.37%.
In the case of `CCCCCCCCN1C(=O)[C@@H](CC(=O)NCc2ccccc2)C[C@@]2(C(=O)OC)C1=C[C@H](C(C)(C)C)O[C@@H]2C` it was 1.82%; in that of `CC(C)(C)n1nc(C2CC2)c(Br)c1NC(=O)c1ccccc1F`, -8.2%; in that of `Cc1ccc2nc(SCC(=O)N3CC(C)OC(C)C3)nc(=O)n2c1` (stereo unspecified), 83.6% (active).
The result for `CN1CCCCC(NC(=O)C(C)(C)C)C1=O` (stereo unspecified) reads -2.4%; that for `COc1ccc(-c2cc3nc(NCCOc4ccccc4)ccn3n2)cc1`, 22.7%; that for `O=S1(=O)c2c(cccc2N2CCCC2)O[C@H](COCc2ccccc2)CN1C1CC1`, -15.6%.
Regarding `Nc1[nH]c(C(=O)c2ccc(Br)cc2)c(-c2ccc3c(c2)OCO3)c1C(=O)NCCc1c[nH]c2ccccc12`, the inhibition was 15.2%.
In the case of `Cc1ccc2nc(N3C(=O)C(O)=C(C(=O)c4ccco4)C3c3cccc(O)c3)sc2c1` (stereo unspecified), the inhibition was 28.5% (active).
For `COC(=O)C1=C(C)N(Cc2ccc(C(F)(F)F)cc2)C(=NCc2ccccc2)NC1c1ccccc1C(F)(F)F` (stereo unspecified), the inhibition was 9.08%.
In the case of `COC(=O)C1=C(C)N(Cc2ccc(C(F)(F)F)cc2)C(=NCc2ccc(C(F)(F)F)cc2)NC1c1cccc(Cl)c1` (stereo unspecified) it was 9.23%.
As for `CC(=O)c1cccc(-c2cnc3c(NC=O)cc(-c4ccccc4Oc4ccccc4)cn23)c1`, the inhibition was -2.03%.
With `CCN1C(=O)N[C@@H]2C[C@H](C(=O)N3CCCC3)[C@H](C)[C@H](c3ccccc3)C[C@@H]21`, the inhibition is -0.64%.
The result for `C[C@@H]1CN([C@H](C)CO)C(=O)CCCn2cc(nn2)CO[C@H]1CN(C)C(=O)Nc1ccc(N2CCCCC2)cc1` reads -7.3%; that for `O=C(O)Cn1cnc2c(NCc3ccccc3)ncnc21`, -10.7%; that for `CCCCCCCCN1C(=O)[C@@H](CC(=O)NCc2ccc(C)o2)C[C@@]2(C(=O)OC)C1=C[C@H](C(C)(C)C)O[C@@H]2C`, 13.1%.
With `CN[C@H]1C[C@H]2c3[nH]c4c(-c5ccccc5)cccc4c3CCN2C(=O)[C@H]1[C@H](C)O`, the inhibition is 6.11%.
As to `C=CCN=C1NC(c2ccccc2)C(C(=O)OC)=C(C)N1Cc1ccc(C(F)(F)F)cc1` (stereo unspecified), the inhibition is 7.52%.

Broadly, the inhibition is the change of the read-out against control, counted positive when it falls.
